Paper PMC6591795 (ChemistryOpen, 2019)
Read-outs that look alike come from different tables or passages of the source.

Columns and labels:
[1] = molecular target: T1, GTB (Homo sapiens, UniProt P16442, G235S/G268A/L266M/R176G); test: methyl TROSY CSP titration, TITAN lineshape analysis; format: binding; details: for Kd: K D
T1 sequence (P16442 64-354 R176G/G235S/L266M/G268A limits assumed): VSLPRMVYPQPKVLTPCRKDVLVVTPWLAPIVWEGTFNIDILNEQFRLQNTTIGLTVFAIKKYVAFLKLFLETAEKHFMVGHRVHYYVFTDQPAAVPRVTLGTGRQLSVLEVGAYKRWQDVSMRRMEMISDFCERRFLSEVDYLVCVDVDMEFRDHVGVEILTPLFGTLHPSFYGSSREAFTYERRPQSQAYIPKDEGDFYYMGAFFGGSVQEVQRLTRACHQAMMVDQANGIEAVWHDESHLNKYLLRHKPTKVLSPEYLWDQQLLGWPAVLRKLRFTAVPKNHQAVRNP
Method in brief: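 Enzyme expressed in D₂O-based M9 minimal medium with ¹³C-methyl precursors, IPTG-induced, and purified by cation-exchange and UDP-affinity chromatography. Ligand titrated at constant protein concentration, with a 2D [¹³C,¹H] HMQC at each point. Kd and koff from a global multi-peak TITAN two-state fit; apo parameters fixed from the ligand-free spectrum; 200-run bootstrap residual resampling.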

[2] = molecular target: T1, GTB; details: read-out: KD from ITC; UDP binding to GTB:H-Dis; cited from earlier work
[3] = GTB in presence of saturating B-Tris
[4] = GTB in presence of saturating H-Dis
[5] = GTB in presence of saturating H-Tris I
[6] = GTB in presence of saturating H-Tris II
[7] = GTB in presence of saturating H-Tris III
[8] = GTB in presence of saturating H-Tris IV
[9] = GTB in presence of saturating H-Tris V
[10] = GTB in presence of saturating H-Tris VI
[11] = apo GTB, donor-type ligands, Mg2+, 298 K

- koff [1, 3]: 18 ± 1 s⁻¹
- kon [1, 3]: 28000 M⁻¹ s⁻¹
- koff [1, 4]: 2.6 ± 0.3 s⁻¹
- kon [1, 4]: 25000 M⁻¹ s⁻¹
- off-rate constant koff ([1]; GTB in presence of saturating H-Dis, from titration analysis (Table 3)): 2.6 Hz
- koff [1, 5]: 2.2 ± 0.2 s⁻¹
- kon [1, 5]: 58000 M⁻¹ s⁻¹
- koff [1, 6]: 1.7 ± 0.3 s⁻¹
- kon [1, 6]: 280000 M⁻¹ s⁻¹
- koff [1, 7]: 3.6 ± 0.5 s⁻¹
- kon [1, 7]: 120000 M⁻¹ s⁻¹
- koff [1, 8]: 12 ± 1 s⁻¹
- kon [1, 8]: 190000 M⁻¹ s⁻¹
- koff [1, 9]: 3.4 ± 0.3 s⁻¹
- kon [1, 9]: 120000 M⁻¹ s⁻¹
- koff [1, 10]: 2.2 ± 0.2 s⁻¹
- kon [1, 10]: 69000 M⁻¹ s⁻¹
- kon multiplied by the UDP concentration (comparable to kAB) ([1]; GTB saturated with H-Dis, kon=2.5×10^4 M^−1s^−1 times 250 μM UDP): ca. 6.3 Hz
- Kd [1, 3]: 660 ± 10 µM
- Kd [1, 4]: 103 ± 2 µM
- Kd [1, 5]: 38 ± 1 µM
- Kd [1, 6]: 6 ± 1 µM
- Kd [1, 7]: 29 ± 1 µM
- Kd [1, 8]: 65 ± 2 µM
- Kd [1, 9]: 31 ± 1 µM
- Kd [1, 10]: 32 ± 1 µM
- Kd [1, 11]: 161 ± 3 µM
- koff [1, 11]: 243 ± 7 s⁻¹
- kon [1, 11]: 1.5e+06 M⁻¹ s⁻¹
Compound: O=c1ccn([C@@H]2O[C@H](COP(=O)(O)OP(=O)(O)O)[C@@H](O)[C@H]2O)c(=O)[nH]1 [UDP, uridine diphosphate]
- Kd [2]: 27 µM
